This note sets out measurements from ChEMBL document CHEMBL4325933, “Potent, Selective, and Cell-Penetrating Inhibitors of Kallikrein-Related Peptidase 4 Based on the Cyclic Peptide MCoTI-II” (ACS Med Chem Lett, 2018).

pKi: −log10 of the molar value. Positions of bridges follow the written chain, without caps; N, C: chain ends. Residues, ends and D or L forms follow the SMILES beside them.

The pKi is the negative decadic logarithm of the Ki, by convention in mol/L. Lower therefore signals a large Ki.

Data set [1] addresses Kallikrein-4 (Homo sapiens, UniProt Q9Y5K2). Briefly: Inhibition of KLK4 (unknown origin) expressed in sf9 cells using Ac-FVQR-pNA as substrate preincubated for 30 mins followed by substrate addition and measured for 7 mins by spectrophotometric method.
Data set [2] can be described thus: Drug uptake in human HeLa cells at 4 uM using Alexa Fluor 488 conjugated test compound after 1 hr by trypan blue dye based flow cytometry relative to HIV-Tat. Type of data set: ADME, cell-based. In a few lines:
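HeLa cells given Alexa Fluor 488-conjugated peptides (4 μM). Mean fluorescence measured by flow cytometry before and after trypan blue quenching of extracellular signal. Values normalized to the HIV-TAT positive control (post-trypan blue). Three independent experiments, SD; one-way ANOVA with Tukey's post hoc test.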
(In general: A flow cytometer gives signals particle by particle.)

Data set [3] deals with HeLa. Briefly: Cytotoxicity against human HeLa cells up to 64 uM after 2 hrs by resazurin dye based assay. Type of data set: cell-based. The procedure, abridged:
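HeLa cells exposed to peptides for 2 h, concentrations up to 64 μM. Resazurin then added for 18 h at 37 °C. Resorufin absorbance read at 540 and 620 nm, and viability % expressed as the A620/A540 ratio. Three independent experiments, standard deviation.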
(Alamar Blue is a resazurin reagent that responds to reducing activity.)

Kallikrein-4, sequence (Q9Y5K2 whole entry): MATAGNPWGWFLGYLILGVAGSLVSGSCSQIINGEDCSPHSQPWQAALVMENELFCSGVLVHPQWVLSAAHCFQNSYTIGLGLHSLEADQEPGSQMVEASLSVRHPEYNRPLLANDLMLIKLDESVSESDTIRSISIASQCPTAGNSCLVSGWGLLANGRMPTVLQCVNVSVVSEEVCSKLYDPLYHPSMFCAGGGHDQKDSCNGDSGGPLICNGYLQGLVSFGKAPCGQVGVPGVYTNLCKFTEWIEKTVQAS

For `CC[C@H](C)[C@@H]1NC(=O)[C@@H]2CSSC[C@@H]3NC(=O)[C@H](C(C)C)NC(=O)CNC(=O)CNC(=O)[C@H](CC(=O)O)NC(=O)[C@H](CO)NC(=O)CNC(=O)[C@H](CO)NC(=O)CNC(=O)[C@@H]4CSSC[C@H](NC(=O)[C@H](CC(=O)O)NC(=O)[C@H](CO)NC(=O)[C@H](CC(=O)O)NC(=O)[C@H](CCC(N)=O)NC(=O)[C@H](CCC(N)=O)NC(=O)[C@H](CSSC[C@H](NC1=O)C(=O)N[C@@H](CCCCN)C(=O)NCC(=O)N[C@@H](CC(N)=O)C(=O)NCC(=O)N[C@@H](Cc1ccc(O)cc1)C(=O)N4)NC(=O)[C@H](CCC(N)=O)NC(=O)[C@H](CCC(N)=O)NC(=O)[C@H](CC(C)C)NC(=O)[C@H]([C@@H](C)CC)NC(=O)[C@H](CCCNC(=N)N)NC(=O)[C@@H]1CCCN1C3=O)C(=O)N1CCC[C@H]1C(=O)NCC(=O)N[C@@H](C)C(=O)N2` (cyclo(ACICKGNGYCGSGSDGGVCPRILQQCQQDSDCPG); disulfide 2-19, 4-26, 10-32), the pKi in data set [1] was 8.74. The Drug uptake entry in data set [2] is listed as “Not Active”. In addition, the Activity result in data set [3] is reported as “Non-Toxic”.
As to `CC[C@H](C)[C@@H]1NC(=O)[C@@H]2CSSC[C@@H]3NC(=O)[C@H](Cc4ccccc4)NC(=O)CNC(=O)CNC(=O)[C@H](CC(=O)O)NC(=O)[C@H](CO)NC(=O)CNC(=O)[C@H](CO)NC(=O)CNC(=O)[C@@H]4CSSC[C@H](NC(=O)[C@H](CC(=O)O)NC(=O)[C@H](CO)NC(=O)[C@H](CC(=O)O)NC(=O)[C@H](CCCNC(=N)N)NC(=O)[C@H](CCCNC(=N)N)NC(=O)[C@H](CSSC[C@H](NC1=O)C(=O)N[C@@H](CCCNC(=N)N)C(=O)NCC(=O)N[C@@H](CC(N)=O)C(=O)NCC(=O)N[C@@H](Cc1ccc(O)cc1)C(=O)N4)NC(=O)[C@H](CCCCN)NC(=O)[C@H](CCCCN)NC(=O)[C@H](CC(C)C)NC(=O)[C@H]([C@@H](C)CC)NC(=O)[C@H](CCCCN)NC(=O)[C@@H]1CCCN1C3=O)C(=O)N1CCC[C@H]1C(=O)NCC(=O)N[C@@H](C)C(=O)N2`, the negative-log Ki (pKi) in data set [1] is 8.89.
Same read-out and setting: as for `CC[C@H](C)[C@@H]1NC(=O)[C@@H]2CSSC[C@@H]3NC(=O)[C@H](C(C)C)NC(=O)CNC(=O)CNC(=O)[C@H](CC(=O)O)NC(=O)[C@H](CO)NC(=O)CNC(=O)[C@H](CO)NC(=O)CNC(=O)[C@@H]4CSSC[C@H](NC(=O)[C@H](CC(=O)O)NC(=O)[C@H](CO)NC(=O)[C@H](CC(=O)O)NC(=O)[C@H](CCCNC(=N)N)NC(=O)[C@H](CCCNC(=N)N)NC(=O)[C@H](CSSC[C@H](NC1=O)C(=O)N[C@@H](CCCNC(=N)N)C(=O)NCC(=O)N[C@@H](CC(N)=O)C(=O)NCC(=O)N[C@@H](Cc1ccc(O)cc1)C(=O)N4)NC(=O)[C@H](CCCCN)NC(=O)[C@H](CCCCN)NC(=O)[C@H](CC(C)C)NC(=O)[C@H]([C@@H](C)CC)NC(=O)[C@H](CCCCN)NC(=O)[C@H](CCC(N)=O)NC3=O)C(=O)N1CCC[C@H]1C(=O)NCC(=O)N[C@@H](C)C(=O)N2`, the figure is 9.89.
As to `CC[C@H](C)[C@@H]1NC(=O)[C@@H]2CSSC[C@@H]3NC(=O)[C@H](C(C)C)NC(=O)CNC(=O)CNC(=O)[C@H](CC(=O)O)NC(=O)[C@H](CO)NC(=O)CNC(=O)[C@H](CO)NC(=O)CNC(=O)[C@@H]4CSSC[C@H](NC(=O)[C@H](CC(=O)O)NC(=O)[C@H](CO)NC(=O)[C@H](CC(=O)O)NC(=O)[C@H](CCCNC(=N)N)NC(=O)[C@H](CCCNC(=N)N)NC(=O)[C@H](CSSC[C@H](NC1=O)C(=O)N[C@@H](CCCNC(=N)N)C(=O)NCC(=O)N[C@@H](CC(N)=O)C(=O)NCC(=O)N[C@@H](Cc1ccc(O)cc1)C(=O)N4)NC(=O)[C@H](CCCCN)NC(=O)[C@H](CCCCN)NC(=O)[C@H](CC(C)C)NC(=O)[C@H]([C@@H](C)CC)NC(=O)[C@H](CCCNC(=N)N)NC(=O)[C@@H]1CCCN1C3=O)C(=O)N1CCC[C@H]1C(=O)NCC(=O)N[C@@H](C)C(=O)N2`, the negative-log Ki (pKi) in data set [1] was 9.52. In addition, the Drug uptake entry in data set [2] is “Not Active”.
